Measured values published in paper PMC4361317 (Nuclear medicine and biology, 2014).
“Also recorded” adds a separate entry of the source. Where a SMILES comes first, the peptide text is derived from it. Bridges are numbered along the chain shown (N, C = ends). [ ]: non-standard residue; d: D form. Aoc = NCCCCCCCC(=O)O

Key:
MC1 receptor = MC1 receptor (Homo sapiens, UniProt Q01726); assay: In vitro competitive binding, MC1 receptor, M21 human melanoma cells, ^125I-
Summary of the method: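 Intact M21 cells (1.5×10^5/well) were incubated for 2 h at 37 °C with ~30,000 cpm 125I-(Tyr2)-NDP-MSH plus 10−12 to 10−5 M test compound. Medium was MEM with 25 mM HEPES pH 7.4, 0.2% BSA and 0.3 mM 1,10-phenanthroline. Cells were rinsed twice with ice-cold 0.2% BSA/0.01 M PBS pH 7.4, lysed in 1 N NaOH for 5 min and gamma counted. Triplicate; IC50 calculated.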

αvβ3 integrin receptor = αvβ3 integrin receptor (Homo sapiens, UniProt P05106+P06756); type: binding
Summary of the method: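 M21 cells (1×10^5/well) were placed on 0.65 µm filter plates and incubated for 2 h at 25 °C with ~30,000 cpm 125I-echistatin and 10−11 to 10−4 M test compound. The binding medium was HEPES-buffered MEM pH 7.4 with BSA and phenanthroline. Bound and free ligand were separated by vacuum filtration with two ice-cold BSA/PBS pH 7.4 rinses, and the PVDF filters were gamma counted. Triplicate; IC50 calculated.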

[1] = test system: M21 human melanoma-xenografted nude mice; conditions: mouse, in vivo; cited from earlier work

IC50 (MC1 receptor) [nM]	IC50 (αvβ3 integrin receptor) [nM]	binding affinity for αvβ3 integrin receptor (in words) (αvβ3 integrin receptor; M21 cells)	Compound	MC1 receptor binding affinity, compared with RGD-PEG2-(Arg^11)CCMSH (MC1 receptor; M21 cells)	αvβ3 integrin receptor binding affinity, compared with RGD-PEG2-(Arg^11)CCMSH (αvβ3 integrin receptor; M21 cells)	melanoma uptake relative to ^99mTc-RAD-Lys-(Arg^11)CCMSH [1] [times]	melanoma uptake relative to ^99mTc-RGD-Lys-(Arg^11)CCMSHscramble [1] [times]
1.5 ± 0.2	1130 ± 26	low micromolar range	CC(C)[C@H](NC(=O)[C@@H]1CCCN1C(=O)[C@H](CCCNC(=N)N)NC(=O)[C@H](CS)NC(=O)[C@H](Cc1c[nH]c2ccccc12)NC(=O)[C@H](CCCNC(=N)N)NC(=O)[C@@H](Cc1ccccc1)NC(=O)[C@H](Cc1c[nH]cn1)NC(=O)[C@H](CCC(=O)O)NC(=O)[C@H](CS)NC(=O)[C@H](CS)NC(=O)CCCCCCCNC(=O)[C@@H]1CC(=O)N[C@@H](CCCNC(=N)N)C(=O)NCC(=O)N[C@@H](CC(=O)O)C(=O)N[C@H](Cc2ccc(O)cc2)C(=O)N1)C(N)=O [RGD-Aoc-(Arg^11)CCMSH] (RGD[dY]D[Aoc]CCEH[dF]RWCRPV-NH2; lactam N-5)	stronger receptor binding affinity; also recorded: slightly stronger binding affinities	stronger receptor binding affinity; also recorded: slightly stronger binding affinities		
			cyclic(Arg-Gly-Asp-DTyr-Asp)-Lys-(^99mTc-[Cys^3,4,10, D-Phe^7, Arg^11]α-MSH3–13) (bicyclic or more) [^99mTc-RGD-Lys-(Arg^11)CCMSH]			2.5	2.2
